Experimental data reported in ChEMBL document CHEMBL4765239, “Discovery of a Novel Highly Selective Histamine H4 Receptor Antagonist for the Treatment of Atopic Dermatitis” (J Med Chem, 2018).
Converted amounts (≈) assume the structure as drawn.

Legend:
Histamine H3 receptor = Histamine H3 receptor (Homo sapiens, UniProt Q9Y5N1); assay: Displacement of [3H]-N-alpha-methylhistamine from recombinant human histamine H3 receptor expressed in CHO-K1 cell membranes measured after 30 mins by microbeta scintillation counting method; set-up: species or system Cell membrane
In short: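 Competitive binding on CHO-K1 membranes expressing human H3R ([3H]Nα-methylhistamine) or mouse H4R ([3H]histamine). Run in 50 mM Tris-HCl pH 7.4 for 30 min at 27 °C, then filtered onto 0.5% PEI-treated glass fiber and washed three times with ice-cold buffer. Bound radioactivity read by liquid scintillation counting.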

[1] = molecular target: T1, 5-hydroxytryptamine receptor 3A (Homo sapiens) (UniProt P46098); assay: Displacement of [3H]BRL 43694 from human recombinant 5-HT3 receptor at 10 uM after 120 mins by scintillation counting analysis relative to control
T1 sequence (whole entry): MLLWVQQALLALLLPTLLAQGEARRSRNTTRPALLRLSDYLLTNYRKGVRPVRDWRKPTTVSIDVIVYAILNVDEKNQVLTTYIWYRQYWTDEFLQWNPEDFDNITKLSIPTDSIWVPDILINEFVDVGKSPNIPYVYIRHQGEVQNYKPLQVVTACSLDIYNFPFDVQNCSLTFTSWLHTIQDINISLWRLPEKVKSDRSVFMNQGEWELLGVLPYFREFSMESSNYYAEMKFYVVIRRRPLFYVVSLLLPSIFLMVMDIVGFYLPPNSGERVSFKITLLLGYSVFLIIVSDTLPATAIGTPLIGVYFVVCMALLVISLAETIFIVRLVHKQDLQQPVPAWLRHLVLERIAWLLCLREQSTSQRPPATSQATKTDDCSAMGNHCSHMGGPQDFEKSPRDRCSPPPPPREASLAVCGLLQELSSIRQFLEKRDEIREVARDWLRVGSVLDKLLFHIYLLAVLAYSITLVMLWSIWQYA

[2] = Intrinsic clearance in CD1 mouse liver microsomes at 5 uM incubated upto 30 mins in presence of NADPH by UPLC-UV analysis; type: ADME, Microsome; conditions: read-out: CLH
In short: (§1)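 Test compound at 5 µM incubated with pooled CD-1 mouse or human liver microsomes plus 1 mM NADPH. Remaining compound measured by UPLC-UV at 0, 10, 20 and 30 min. CLint derived from the first-order elimination rate constant, normalized to microsomal protein.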

[3] = Intrinsic clearance in human liver microsomes at 5 uM incubated upto 30 mins in presence of NADPH by UPLC-UV analysis; type: ADME, Microsome; conditions: read-out: CLH; in short: as §1
[4] = Solubility of compound in SGF at pH 1.2 incubated for 2 hrs by UPLC-UV analysis; type: physicochemical
In short: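 Compound incubated at 37 °C in FaSSIF (pH 6.5) for 0.5 h or in SGF (pH 1.2) for 2 h. Filtered through 0.45 µm, concentration measured by UPLC-UV.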

[5] = Solubility of compound in FaSSIF at pH 6.5 incubated for 0.5 hrs by UPLC-UV analysis
Histamine H4 receptor = Histamine H4 receptor (Homo sapiens, UniProt Q9H3N8); assay: Displacement of [3H]-histamine from recombinant human histamine H4 receptor expressed in CHO-K1 cell membranes measured after 30 mins by microbeta scintillation counting method; set-up: species or system Cell membrane
[6] = Basicity constant, pKa of the compound; type: physicochemical
[7] = Lipophilicity, logD of the compound at pH 7.4; type: physicochemical; conditions: buffer
[8] = Cmax in ICR mouse at 50 mg/kg, po measured upto 24 hrs by LC-MS/MS analysis; type: ADME, organism-based; set-up: route oral, dose 50 mg/kg, time <=24; conditions: in vivo
In short: (§2)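 Female ICR mice, n=3 per group, given test compound orally. Blood sampled at 0.5, 1, 2, 4, 7 and 24 h post dose; plasma levels quantified by LC-MS/MS. Parameters from non-compartmental analysis.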

[9] = Tmax in ICR mouse at 50 mg/kg, po measured upto 24 hrs by LC-MS/MS analysis; type: ADME, organism-based; conditions: in vivo; in short: as §2
[10] = AUC (all) in ICR mouse at 50 mg/kg, po measured upto 24 hrs by LC-MS/MS analysis; type: ADME, organism-based; set-up: route oral, dose 50 mg/kg, time <=24; conditions: in vivo; in short: as §2
[11] = molecular target: T2, 5-hydroxytryptamine receptor 3A (Homo sapiens, UniProt P46098); assay: Displacement of [3H]BRL 43694 from human recombinant 5-HT3 receptor after 120 mins by scintillation counting analysis
T2 sequence (P46098 whole entry): T1 sequence (whole entry)

Chain of Histamine H4 receptor (Q9H3N8 whole entry): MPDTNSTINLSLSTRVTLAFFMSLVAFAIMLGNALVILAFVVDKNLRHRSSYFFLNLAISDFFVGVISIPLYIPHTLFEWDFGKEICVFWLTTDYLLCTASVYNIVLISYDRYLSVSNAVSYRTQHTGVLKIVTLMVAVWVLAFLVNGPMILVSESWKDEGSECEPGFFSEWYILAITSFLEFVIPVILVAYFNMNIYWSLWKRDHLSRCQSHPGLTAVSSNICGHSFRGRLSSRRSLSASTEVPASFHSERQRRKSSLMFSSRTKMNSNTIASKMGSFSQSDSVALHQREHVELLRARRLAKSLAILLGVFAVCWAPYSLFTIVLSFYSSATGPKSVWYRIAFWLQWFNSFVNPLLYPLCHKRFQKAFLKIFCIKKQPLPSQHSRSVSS
Chain of Histamine H3 receptor (Q9Y5N1 whole entry): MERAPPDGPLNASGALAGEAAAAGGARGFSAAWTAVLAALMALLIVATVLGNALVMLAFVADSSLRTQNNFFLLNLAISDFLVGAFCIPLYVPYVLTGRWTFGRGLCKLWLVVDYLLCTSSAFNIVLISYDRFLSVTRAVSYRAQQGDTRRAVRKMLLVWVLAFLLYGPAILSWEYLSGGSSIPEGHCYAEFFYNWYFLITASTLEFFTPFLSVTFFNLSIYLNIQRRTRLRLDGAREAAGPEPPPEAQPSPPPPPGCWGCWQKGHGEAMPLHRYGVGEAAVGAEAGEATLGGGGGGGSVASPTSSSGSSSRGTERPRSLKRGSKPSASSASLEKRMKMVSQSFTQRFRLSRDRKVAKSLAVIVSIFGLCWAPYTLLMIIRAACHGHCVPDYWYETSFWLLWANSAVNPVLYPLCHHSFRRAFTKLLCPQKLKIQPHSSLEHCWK

Row | SMILES | IC50 (Histamine H3 receptor) | microsomal CLint at 5 µM [2] | microsomal CLint at 5 µM [3] | solubility at 2 h [4] | solubility at 0.5 h [5] | IC50 (Histamine H4 receptor) | further results
1 | CN1CCN(c2nc3ncc(Cl)cc3n3nnnc23)CC1 | 73 µM | – | – | – | – | – | inhibition ([1]; filed as antagonist): 85%
2 | CN1CCN(c2nc3ncc(C#N)cc3n3cnnc23)CC1 | – | 2.8 µL/min/mg | 3.49 µL/min/mg | 1740 µg/mL (≈ 5.92 mM) | 417 µg/mL (≈ 1.42 mM) | – | –
3 | CN1CCN(c2nc3ncc(C(F)(F)F)cc3n3cnnc23)CC1 | 43 µM | 2.05 µL/min/mg | 1.31 µL/min/mg | > 2000 µg/mL | 1230 µg/mL (≈ 3.65 mM) | – | –
4 | CN[C@@H]1CCN(c2nc3ncc(Cl)cc3n3cnnc23)C1 | – | – | – | – | – | 4.1 µM | –
5 | CN1CCN(c2cc3ccc(Cl)cc3n3cnnc23)CC1 | > 100 µM | 8.43 µL/min/mg | 0.86 µL/min/mg | > 2000 µg/mL | > 2000 µg/mL | 6.2 µM | –
6 | CNC1CN(c2nc3ncc(Cl)cc3n3nnnc23)C1 | – | – | – | – | – | 0.053 µM | inhibition [1]: 18%
7 | CNC1CN(c2nc3ncc(Cl)cc3c3ncnn23)C1 | – | – | – | – | – | 1.1 µM | inhibition [1]: 32%
8 | Clc1cnc2nc(N3CCNCC3)c3nncn3c2c1 | – | – | – | – | – | – | pKa [6]: 8.9
9 | Clc1cnc2nc(N3CC4CCCNC4C3)c3nncn3c2c1 (configuration not stated) | – | – | – | – | – | > 10 µM | –
10 | Cc1cnc2nc(N3CCN(C)CC3)c3nncn3c2c1 | – | 2.91 µL/min/mg | 5.17 µL/min/mg | 2000 µg/mL (≈ 7.05 mM) | 1900 µg/mL (≈ 6.72 mM) | – | –
11 | CN1CCN(c2nc3ncc(Br)cc3n3cnnc23)CC1 | 71 µM | 3.13 µL/min/mg | 1.64 µL/min/mg | 1930 µg/mL (≈ 5.54 mM) | 679 µg/mL (≈ 1.95 mM) | – | –
12 | CN1CCN(c2nc3nc(OCC(F)(F)F)c(Cl)cc3n3cnnc23)CC1 | – | 4.94 µL/min/mg | 5.72 µL/min/mg | – | – | – | –
13 | N[C@@H]1CCN(c2nc3ncc(Cl)cc3n3cnnc23)C1 | – | – | – | – | – | 6.3 µM | –
14 | CN1CCCN(c2nc3ncc(Cl)cc3n3cnnc23)CC1 | 11 µM | – | – | – | – | 2.9 µM | –
15 | CN1CCN(c2nc3ncc(Br)cc3n3nnnc23)CC1 | 49 µM | – | – | – | – | – | inhibition ([1]; filed as antagonist): 89%
16 | CN1CCN(c2nc3cccnc3n3cnnc23)CC1 | – | 50.2 µL/min/mg | 8.21 µL/min/mg | 1920 µg/mL (≈ 7.14 mM) | > 2000 µg/mL | 3 µM | –
17 | CCOc1nc2nc(N3CCN(C)CC3)c3nncn3c2cc1Cl | – | 3.56 µL/min/mg | 3.28 µL/min/mg | – | – | 0.52 µM | –
18 | CN(C)[C@@H]1CCN(c2nc3ncc(Cl)cc3n3cnnc23)C1 | – | – | – | – | – | 4.8 µM | –

Row | SMILES | IC50 (Histamine H3 receptor) | microsomal CLint at 5 µM [2] | microsomal CLint at 5 µM [3] | solubility at 2 h [4] | solubility at 0.5 h [5] | IC50 (Histamine H4 receptor) | further results
19 | CN1CCN(c2nc3ncccc3n3cnnc23)CC1 | – | 5.36 µL/min/mg | 0.61 µL/min/mg | > 2000 µg/mL | > 2000 µg/mL | 3 µM | –
20 | CN1CCN(c2nc3ccc(Cl)cc3n3cnnc23)CC1 | 4.4 µM | 29.1 µL/min/mg | 5.83 µL/min/mg | > 2000 µg/mL | 227 µg/mL (≈ 0.75 mM) | – | IC50 (Histamine H4 receptor; cho-k1): 0.022 µM; logD [7]: 2.12; Cmax [8]: 676 ng/mL; Tmax [9]: 40.2 min; AUC at 24 h [10]: 1680 ng·h/mL
21 | Clc1cnc2nc(N3CCCNCC3)c3nncn3c2c1 | – | – | – | – | – | > 10 µM | –
22 | CN1CCN(c2nc3ncc(I)cc3n3cnnc23)CC1 | – | 3.74 µL/min/mg | 2.81 µL/min/mg | 1250 µg/mL (≈ 3.16 mM) | 126 µg/mL (≈ 0.319 mM) | – | –
23 | Clc1cnc2nc(N3CCN4CCCC4C3)c3nncn3c2c1 (configuration not stated) | 24 µM | – | – | – | – | 0.052 µM | –
24 | NC1CN(c2nc3ncc(Cl)cc3n3cnnc23)C1 | – | – | – | – | – | 5.2 µM | inhibition [1]: 24.5%
25 | CN1CCN(c2nc3ncc(Cl)cc3c3ncnn23)CC1 | 75 µM | – | – | – | – | – | inhibition ([1]; filed as antagonist): 96%
26 | Clc1cnc2nc(N3CCN(C4CC4)CC3)c3nncn3c2c1 | – | – | – | – | – | > 10 µM | –
27 | CN1CCN(c2nc3ccccc3n3cnnc23)CC1 | > 100 µM | 73.1 µL/min/mg | 11.5 µL/min/mg | > 2000 µg/mL | 1190 µg/mL (≈ 4.42 mM) | 2.3 µM | –
28 | CN1CCN(c2nc3nc(Cl)c(Cl)cc3n3cnnc23)CC1 | – | 5.28 µL/min/mg | 2.55 µL/min/mg | 1950 µg/mL (≈ 5.76 mM) | 163 µg/mL (≈ 0.482 mM) | – | –
29 | CN1CCN(c2nc3ncc(Cl)cc3n3cnnc23)CC1 | – | 1.98 µL/min/mg | 0.6 µL/min/mg | > 2000 µg/mL | 1240 µg/mL (≈ 4.1 mM) | 0.077 µM | logD [7]: 0.95; inhibition ([1]; filed as antagonist): 100%; pKa [6]: 9.9; IC50 [11]: 0.057 µM; Cmax [8]: 4630 ng/mL; Tmax [9]: 30 min; AUC at 24 h [10]: 23600 ng·h/mL
30 | Cc1c(Br)cnc2nc(N3CCN(C)CC3)c3nncn3c12 | 24 µM | 7.62 µL/min/mg | 3.84 µL/min/mg | 1800 µg/mL (≈ 4.97 mM) | 583 µg/mL (≈ 1.61 mM) | – | –
31 | CN1CCN(c2nc3nc(C#N)c(Cl)cc3n3cnnc23)CC1 | 36 µM | 0.69 µL/min/mg | 1.63 µL/min/mg | – | – | – | –
32 | CNC1CN(c2nc3ncc(Cl)cc3n3cnnc23)C1 | – | – | – | – | – | 0.065 µM | inhibition ([1]; filed as antagonist): 50%
33 | Cc1ccc2nc(N3CCN(C)CC3)c3nncn3c2c1 | 15 µM | 23.3 µL/min/mg | 7.51 µL/min/mg | > 2000 µg/mL | 1940 µg/mL (≈ 6.88 mM) | 0.57 µM | –
34 | CN(C)C1CN(c2nc3ncc(Cl)cc3n3cnnc23)C1 | – | – | – | – | – | 1.2 µM | inhibition ([1]; filed as antagonist): 77.5%
35 | CN1CCN(c2nc3ccc([N+](=O)[O-])cc3n3cnnc23)CC1 | 41 µM | 10.4 µL/min/mg | 2.63 µL/min/mg | 1900 µg/mL (≈ 6.06 mM) | 80.2 µg/mL (≈ 0.256 mM) | 0.17 µM | –
36 | CN1CCN(C(=O)c2cc3cc(Cl)ccc3[nH]2)CC1 [JNJ-7777120] | > 100 µM | 128 µL/min/mg | 6.5 µL/min/mg | 1410 µg/mL (≈ 5.09 mM) | 378 µg/mL (≈ 1.36 mM) | – | –
